Reference: ChEMBL document CHEMBL3808283, “Biological Characterization and in Vivo Assessment of the Activity of a New Synthetic Macrocyclic Antifungal Compound” (J Med Chem, 2016)
≈ marks a conversion by molar mass, not a printed value. Calls of active or inactive are those of the source. No cut-off for these calls is given here.

Experiments:
Candida albicans [1] = test: Upregulation of orf19.1438 gene expression in Candida albicans SC5314 at 3 uM after 15 mins by microarray method relative to control; assay type: functional
Summary of the method: (§1)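 Log-phase C. albicans SC5314 in liquid YEPD exposed to 3 µM final for 15 or 45 min; untreated controls taken at the same time points. Three biological replicates. RNA extracted by glass-bead/phenol-chloroform method and integrity checked. One-color Cy3-labeled cRNA (600 ng) hybridized 17 h at 65 °C to 8 × 15K arrays. Expression expressed as fold change versus control.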

Candida albicans [2] = test: Upregulation of orf19.2726 gene expression in Candida albicans SC5314 at 3 uM after 15 mins by microarray method relative to control; assay type: functional
Summary of the method: (§2)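 Log-phase cultures in liquid YEPD were exposed to 3 µM compound (final) for 15 or 45 min, with untreated controls sampled at the same times, in three biological replicates. Total RNA was extracted by glass-bead/phenol-chloroform disruption and integrity-checked. One-color Cy3-labelled cRNA (600 ng) was hybridized for 17 h at 65 °C to 8 × 15K arrays, and fold change was taken versus control.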

Candida albicans [3] = test: Upregulation of orf19.4531 gene expression in Candida albicans SC5314 at 3 uM after 15 mins by microarray method relative to control; assay type: functional; summary of the method: as §2
Candida albicans [4] = test: Upregulation of TAC1 gene expression in Candida albicans SC5314 at 3 uM after 15 mins by microarray method relative to control; assay type: functional; summary of the method: as §1
Candida albicans [5] = test: Antifungal activity against Candida albicans 15T measured at 24 hrs by broth dilution assay; assay type: functional
Summary of the method: (§3)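 EUCAST broth microdilution, including the update for non-fermenting yeasts (Cryptococcus, Geotrichum), on clinical and reference yeast isolates. Incubated at 37 °C and read at 24, 48 and 72 h. MIC taken as the lowest concentration with no visible growth. For Cryptococcus and Geotrichum, MICs were read only once growth was visible in the control row.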

Candida albicans [6] = test: Antifungal activity against wild type Candida albicans CAF2-1 at 10 uM by serial dilution assay; assay type: functional, organism-based
Candida parapsilosis [7] = test: Antifungal activity against Candida parapsilosis 64E measured at 24 hrs by broth dilution assay; assay type: functional; conditions: Lodderomyces parapsilosis; summary of the method: as §3
Candida albicans [8] = test: Antifungal activity against azole-resistant Candida albicans isolate DSY296 in immunocompetent Balb/c mouse candidiasis model assessed as reduction in CFU count in kidney at 40 mg/kg/day, ip regime measured on day 7 post infection; assay type: functional, organism-based
Summary of the method: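 Immunocompetent BALB/c mice, 10 per strain group, received 7 × 10^4 CFU of C. albicans in 200 µL saline via the lateral vein. Drug was given i.p. daily at 40 mg/kg/day as a 0.1 mg/mL solution in DMSO/PEG 400 (2:1), 100 µL per dose. On day 7, spleen and kidneys were weighed, homogenized, and plated on YPD agar (2 days, 30 °C) for CFU/g. Analysis used Wilcoxon rank-sum, P<0.05.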

[9] = Antifungal activity against Geotrichum silvicola measured at 24 hrs by broth dilution assay; assay type: functional; summary of the method: as §3
Candida albicans [10] = test: Upregulation of CRZ2 gene expression in Candida albicans SC5314 at 3 uM after 45 mins by microarray method relative to control; assay type: functional; summary of the method: as §1
Candida albicans [11] = test: Upregulation of ERG2 gene expression in Candida albicans SC5314 at 3 uM after 15 mins by microarray method relative to control; assay type: functional; summary of the method: as §1
Candida albicans [12] = test: Upregulation of orf19.3089 gene expression in Candida albicans SC5314 at 3 uM after 15 mins by microarray method relative to control; assay type: functional; summary of the method: as §2
Candida albicans [13] = test: Upregulation of orf19.6873.1 gene expression in Candida albicans SC5314 at 3 uM after 45 mins by microarray method relative to control; assay type: functional; summary of the method: as §2
Candida tropicalis = test: Ratio of MIC at 24 hrs to MIC at 48 hrs for Candida tropicalis 86E; assay type: functional
Summary of the method: (§4)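 MICs by EUCAST broth microdilution, with the update for non-fermenting yeasts, incubated at 37 °C. Read at 24, 48 and 72 h as the lowest concentration preventing visible growth.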

Candida albicans [14] = test: Upregulation of orf19.7336 gene expression in Candida albicans SC5314 at 3 uM after 15 mins by microarray method relative to control; assay type: functional; summary of the method: as §2
Candida albicans [15] = test: Antifungal activity against azole-susceptible Candida albicans isolate DSY294 in immunocompetent Balb/c mouse candidiasis model assessed as reduction in CFU count in spleen at 40 mg/kg/day, ip regime measured on day 7 post infection; assay type: functional, organism-based
Summary of the method: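 Immunocompetent BALB/c mice, 10 per strain group, injected in the lateral tail vein with 7 × 10^4 CFU of C. albicans in 200 µL sterile saline. Compound given ip daily, 100 µL of 0.1 mg/mL in DMSO/PEG 400 2:1; fluconazole control ip at 8 mg/kg/day. On day 7, spleen and kidneys were excised, weighed and homogenized in saline, then plated on YPD agar for 2 days at 30 °C. Read-out CFU/g; Wilcoxon rank-sum test, P<0.05.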

Candida albicans [16] = test: Antifungal activity against Candida albicans 53T measured at 48 hrs by broth dilution assay; assay type: functional; summary of the method: as §3
Candida parapsilosis [17] = test: Antifungal activity against Candida parapsilosis 81E measured at 72 hrs by broth dilution assay; assay type: functional; conditions: Lodderomyces parapsilosis; summary of the method: as §3
Candida parapsilosis [18] = test: Antifungal activity against Candida parapsilosis ATCC 34136 measured at 48 hrs by broth dilution assay; assay type: functional; conditions: Lodderomyces parapsilosis, ATCC 34136, 48 h; summary of the method: as §3
Magnusiomyces capitatus = test: Fungicidal activity against Geotrichum capitatum at 40 uM measured at 48 hrs by time kill assay; assay type: functional
Summary of the method: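 EUCAST broth microdilution at 37 °C. From wells at MIC, 2×, 4× and 8× MIC, 10 µL aliquots were taken, serially 10-fold diluted in saline and plated on Sabouraud dextrose agar. Plates were incubated at 37 °C for 24/48 h, and 48 h for Cryptococcus and Geotrichum. Done in duplicate, detection limit 10 CFU/mL. A drop of at least 3 Log10 CFU/mL from the initial inoculum in 24 h counts as fungicidal; a smaller drop counts as fungistatic.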

Candida parapsilosis [19] = test: Ratio of MIC at 24 hrs to MIC at 48 hrs for Candida parapsilosis 81E; assay type: functional; summary of the method: as §4
Candida albicans [20] = test: Upregulation of ERG2 gene expression in Candida albicans SC5314 at 3 uM after 45 mins by microarray method relative to control; assay type: functional; summary of the method: as §1
Candida albicans [21] = test: Upregulation of IFU5 gene expression in Candida albicans SC5314 at 3 uM after 15 mins by microarray method relative to control; assay type: functional; summary of the method: as §1
Nakaseomyces glabratus = test: Antifungal activity against Candida glabrata 70 measured at 48 hrs by broth dilution assay; assay type: functional; conditions: Nakaseomyces glabratus, 70, 48 h; summary of the method: as §3
Candida albicans [22] = test: Upregulation of FCR1 gene expression in Candida albicans SC5314 at 3 uM after 15 mins by microarray method relative to control; assay type: functional; summary of the method: as §1
Candida albicans [23] = test: Upregulation of CDR1 gene expression in Candida albicans SC5314 at 3 uM after 15 to 45 mins by qRT-PCR method; assay type: functional, organism-based
Summary of the method: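 Log-phase C. albicans treated at 3 µM. RNA extracted with glass-bead disruption, then DNase-treated (10 µg per preparation). Target gene CT values were normalized to an endogenous reference. Fold change calculated as mean normalized expression of samples relative to a selected control.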

Candida albicans [24] = test: Upregulation of ARE2 gene expression in Candida albicans SC5314 at 3 uM after 15 mins by microarray method relative to control; assay type: functional; summary of the method: as §1

Compound: C/C=C/CNC(=N)NCCCCCCCCN1CCCCCCCCNC(=N)NC1=O
- fold change (FC) (Candida albicans [1]): 6.13
- fold change (FC) (Candida albicans [2]): 5.86
- fold change (FC) (Candida albicans [3]): 17.22
- fold change (FC) (Candida albicans [4]): 2.79
- MIC (Candida albicans [5]): 5 µM (≈ 2.18 µg/mL)
- Activity (Candida albicans [6]): Active
- MIC (Candida parapsilosis [7]): 20 µM (≈ 8.71 µg/mL)
- Activity (Candida albicans [8]): Active
- Activity [9]: Active
- fold change (FC) (Candida albicans [10]): 2.66
- fold change (FC) (Candida albicans [11]): 2.61
- fold change (FC) (Candida albicans [12]): 2.39
- fold change (FC) (Candida albicans [13]): 1.9
- Ratio (Candida tropicalis): 2
- fold change (FC) (Candida albicans [14]): 2.8
- Activity (Candida albicans [15]): Active
- MIC (Candida albicans [16]): 5 µM (≈ 2.18 µg/mL)
- MIC (Candida parapsilosis [17]): 40 µM (≈ 17.4 µg/mL)
- MIC (Candida parapsilosis [18]): 80 µM (≈ 34.9 µg/mL)
- Activity (Magnusiomyces capitatus): Active
- Ratio (Candida parapsilosis [19]): 2
- fold change (FC) (Candida albicans [20]): 2.83
- fold change (FC) (Candida albicans [21]): 1.63
- MIC (Nakaseomyces glabratus): > 80 µM
- fold change (FC) (Candida albicans [22]): 2.86
- Activity (Candida albicans [23]): Active
- fold change (FC) (Candida albicans [24]): 2.11
